The source made the active and inactive calls. The rule behind the calls is not given here.
How the values were obtained:
MRC5 [1] = test: Cytotoxicity against human MRC5 cells after 24 hrs; type: cell-based; conditions: MRC5, 24 h
Method in brief: (§1)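 MRC-5 human embryonic lung fibroblasts were grown in MEM with 10% heat-inactivated FBS and no antibiotics at 37 °C, 5% CO2, and seeded at 10^4 cells/well. After 48 h, drugs were applied at 256 to 1 µg/mL for 24, 48 or 168 h. Viability was read by MTT, or by LDH release for some compounds, as percent of untreated control. IC50 was given as a range; 8 wells per dose, 3 independent experiments.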

Pseudomonas aeruginosa [2] = test: Antibacterial activity against Pseudomonas aeruginosa ATCC 27853 after 18 to 24 hrs by broth microdilution method; type: functional
Method in brief: (§2)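 CLSI broth microdilution in Mueller-Hinton broth, with a final inoculum of 1 × 10^5 CFU/mL in U-bottom microplates. Isolate purity was checked at each test by colony morphology and Gram stain. Drug dilutions were added and plates incubated 18–24 h at 35 °C. Growth was read as absorbance at 540 nm to give the MIC.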

Enterococcus faecalis [3] = test: Antibacterial activity against Enterococcus faecalis ATCC 29212 after 18 to 24 hrs by broth microdilution method; type: functional; method in brief: as §2
[4] = Selectivity index, ratio of IC50 for human MRC5 cells after 24 hrs to MIC for Staphylococcus aureus ATCC 29213; type: functional
Method in brief: (§3)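 SI computed as the MRC-5 IC50 after 24 h of drug exposure divided by the broth microdilution MIC for the named reference strain.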

[5] = Selectivity index, ratio of IC50 for human MRC5 cells after 24 hrs to MIC for Enterococcus faecalis ATCC 29212; type: functional; method in brief: as §3
Escherichia coli [6] = test: Antibacterial activity against Escherichia coli ATCC 25922 after 18 to 24 hrs by broth microdilution method; type: functional; method in brief: as §2
MRC5 [7] = test: Cytotoxicity against human MRC5 cells after 168 hrs; type: cell-based; conditions: MRC5, 168 h; method in brief: as §1
[8] = Selectivity index, ratio of IC50 for human MRC5 cells after 24 hrs to MIC for Escherichia coli ATCC 25922; type: functional; method in brief: as §3
[9] = Selectivity index, ratio of IC50 for human MRC5 cells after 24 hrs to MIC for Staphylococcus aureus ATCC 25923; type: functional; method in brief: as §3
[10] = Selectivity index, ratio of IC50 for human MRC5 cells after 24 hrs to MIC for Pseudomonas aeruginosa ATCC 27853; type: functional; method in brief: as §3
Staphylococcus aureus [11] = test: Antibacterial activity against Staphylococcus aureus ATCC 25923 after 18 to 24 hrs by broth microdilution method; type: functional; method in brief: as §2
Staphylococcus aureus [12] = test: Antibacterial activity against Staphylococcus aureus ATCC 29213 after 18 to 24 hrs by broth microdilution method; type: functional; method in brief: as §2
MRC5 [13] = test: Cytotoxicity against human MRC5 cells after 48 hrs; type: cell-based; conditions: MRC5, 48 h; method in brief: as §1
Staphylococcus aureus [14] = test: Antibacterial activity against Staphylococcus aureus ATCC 29213 upto 256 ug/mL after 18 to 24 hrs by broth microdilution method; type: functional, organism-based; method in brief: as §2
Enterococcus faecalis [15] = test: Antibacterial activity against Enterococcus faecalis ATCC 29212 upto 256 ug/mL after 18 to 24 hrs by broth microdilution method; type: functional, organism-based; method in brief: as §2
Staphylococcus aureus [16] = test: Antibacterial activity against Staphylococcus aureus ATCC 25923 upto 256 ug/mL after 18 to 24 hrs by broth microdilution method; type: functional, organism-based; method in brief: as §2
Pseudomonas aeruginosa [17] = test: Antibacterial activity against Pseudomonas aeruginosa ATCC 27853 upto 256 ug/mL after 18 to 24 hrs by broth microdilution method; type: functional, organism-based; method in brief: as §2
Escherichia coli [18] = test: Antibacterial activity against Escherichia coli ATCC 25922 upto 256 ug/mL after 18 to 24 hrs by broth microdilution method; type: functional, organism-based; method in brief: as §2

Compound | IC50 (MRC5 [1]) [µg/mL] | MIC (Pseudomonas aeruginosa [2]) [µg/mL] | MIC (Enterococcus faecalis [3]) [µg/mL] | Selectivity Index [4] | Selectivity Index [5] | MIC (Escherichia coli [6]) [µg/mL] | IC50 (MRC5 [7]) [µg/mL] | Selectivity Index [8] | Selectivity Index [9] | Selectivity Index [10] | MIC (Staphylococcus aureus [11]) [µg/mL] | MIC (Staphylococcus aureus [12]) [µg/mL] | IC50 (MRC5 [13]) [µg/mL] | Activity (Staphylococcus aureus [14]) | Activity (Enterococcus faecalis [15]) | Activity (Staphylococcus aureus [16]) | Activity (Pseudomonas aeruginosa [17]) | Activity (Escherichia coli [18])
N=C(N)c1ccc(OCCCCCCOc2ccc(C(=N)N)cc2)cc1.O=C(O)C(F)(F)F | 32 | 32 | 2 | 32 | 16 | 8 | 4 | 4 | 8 | 1 | 4 | < 1 | 16 | – | – | – | – | –
Cc1csc(-c2nc(COc3ccc(CCNC(=N)N)cc3)cs2)n1.O=C(O)C(F)(F)F | 64 | 128 | 64 | 8 | 1 | 64 | 8 | 1 | 4 | 0.5 | 16 | 8 | 32 | – | – | – | – | –
O=C([O-])C(F)(F)F.[Na+] | – | – | – | – | – | – | – | – | – | – | – | – | – | inactive | inactive | inactive | inactive | inactive
N=C(N)NCCc1cc2c(O)c(c1)Cc1cc(CCNC(=N)N)cc(c1O)Cc1cc(CCNC(=N)N)cc(c1O)Cc1cc(CCNC(=N)N)cc(c1O)C2.O=C(O)C(F)(F)F | > 256 | 32 | 32 | >32 | >8 | 4 | 128 | >64 | >32 | >8 | 8 | 8 | > 256 | – | – | – | – | –
Cc1ccc(-c2ccc(COc3ccc(CCNC(=N)N)cc3)cn2)nc1.O=C(O)C(F)(F)F | > 128 | 128 | 64 | >32 | >2 | 8 | – | >16 | >16 | >1 | 8 | 4 | > 128 | – | – | – | – | –
N=C(N)NCCCCCCCCCCNC(=N)N.O=C(O)C(F)(F)F [SYNTHALIN A] | 128 | 128 | 256 | 8 | 0.5 | 64 | < 1 | 2 | 2 | 1 | 64 | 16 | 8 | – | – | – | – | –
Cc1cccc(-c2cccc(COc3ccc(CCNC(=N)N)cc3)n2)n1.O=C(O)C(F)(F)F | 32 | 128 | 64 | 4 | 0.5 | 128 | 2 | 0.25 | 2 | 0.25 | 16 | 8 | 16 | – | – | – | – | –
Cc1csc(-c2nc(COc3c4cc(CCNC(=N)N)cc3Cc3cc(CCNC(=N)N)cc(c3O)Cc3cc(CCNC(=N)N)cc(c3OCc3csc(-c5nc(C)cs5)n3)Cc3cc(CCNC(=N)N)cc(c3O)C4)cs2)n1.O=C(O)C(F)(F)F | 16 | 16 | 8 | 1 | 2 | 16 | 16 | 1 | 2 | 1 | 8 | 16 | 16 | – | – | – | – | –
N=C(N)NCCc1ccc(O)cc1.O=C(O)C(F)(F)F | > 256 | > 512 | > 512 | >0.5 | – | 512 | 32 | >0.5 | >0.5 | – | 512 | 512 | > 256 | – | – | – | – | –
Cc1ccc(-c2ccc(COc3c4cc(CCNC(=N)N)cc3Cc3cc(CCNC(=N)N)cc(c3O)Cc3cc(CCNC(=N)N)cc(c3OCc3ccc(-c5ccc(C)cn5)nc3)Cc3cc(CCNC(=N)N)cc(c3O)C4)cn2)nc1.O=C(O)C(F)(F)F | > 128 | 32 | 8 | >16 | >16 | 32 | – | >4 | >16 | >4 | 8 | 8 | > 128 | – | – | – | – | –
Cc1cccc(-c2cccc(COc3c4cc(CCNC(=N)N)cc3Cc3cc(CCNC(=N)N)cc(c3O)Cc3cc(CCNC(=N)N)cc(c3OCc3cccc(-c5cccc(C)n5)n3)Cc3cc(CCNC(=N)N)cc(c3O)C4)n2)n1.O=C(O)C(F)(F)F | 16 | 16 | 16 | 1 | 1 | 16 | 16 | 1 | 1 | 1 | 16 | 16 | 16 | – | – | – | – | –

— ChEMBL document CHEMBL1152431, “p-Guanidinoethyl calixarene and parent phenol derivatives exhibiting antibacterial activities. Synthesis and biological evaluation” (Bioorg Med Chem, 2009)
